Active and inactive are the calls of the source. How the calls were made is not given here.
What was measured:
[1] = target: T1, 3-phosphoinositide-dependent protein kinase 1 (Homo sapiens) (UniProt O15530); test: Inhibition of PDK2 in human PC3 cells assessed as Akt Thr-308 dephosphorylation by Western blot analysis; assay type: functional, cell-based; details: PC-3
T1 sequence (whole entry): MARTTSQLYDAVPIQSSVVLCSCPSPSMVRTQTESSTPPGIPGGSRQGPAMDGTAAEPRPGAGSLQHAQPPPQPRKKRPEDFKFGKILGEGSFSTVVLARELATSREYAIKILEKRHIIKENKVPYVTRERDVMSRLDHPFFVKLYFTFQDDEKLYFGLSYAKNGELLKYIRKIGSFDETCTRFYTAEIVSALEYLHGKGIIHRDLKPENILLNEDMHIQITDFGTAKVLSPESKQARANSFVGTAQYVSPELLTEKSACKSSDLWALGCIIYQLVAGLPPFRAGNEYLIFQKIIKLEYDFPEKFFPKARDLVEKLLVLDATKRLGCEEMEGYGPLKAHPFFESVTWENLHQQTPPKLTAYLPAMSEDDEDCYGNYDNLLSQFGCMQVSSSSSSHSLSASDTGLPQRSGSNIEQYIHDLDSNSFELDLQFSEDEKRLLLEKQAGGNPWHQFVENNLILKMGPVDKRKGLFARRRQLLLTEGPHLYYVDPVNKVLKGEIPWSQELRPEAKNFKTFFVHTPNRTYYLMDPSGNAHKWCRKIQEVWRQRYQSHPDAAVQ
Method in brief: (§1)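 Cells exposed 24 h in 5% FBS medium, final DMSO 0.1%; lysed in 1% SDS/10 mM EDTA/50 mM Tris pH 8.1, equal protein on SDS-PAGE, nitrocellulose, primary antibody 1:1000 at 4°C for 2 h, HRP secondary 1:5000, ECL detection; blots representative of three independent experiments.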

[2] = test system: 3-phosphoinositide dependent protein kinase-2, PDK2; test: Inhibition of PDK2 in human PC3 cells assessed as Akt Ser-473 dephosphorylation by Western blot analysis; assay type: functional, cell-based; details: PC-3; method in brief: as §1

With `CNC(=O)c1cc(-c2ccc(-c3ccc(C(F)(F)F)cc3)cc2)n(-c2ccc(NC(=O)CCN)cc2)n1` the inhibition [1] was “inactive” and the inhibition [2] was “inactive”.

Source: ChEMBL document CHEMBL1828498, “Identification and characterization of a novel integrin-linked kinase inhibitor” (J Med Chem, 2011)
